# Experimental data published in ChEMBL document CHEMBL1145346, “Probing hot spots at protein-ligand binding sites: a fragment-based approach using biophysical methods” (J Med Chem, 2006).
# Active and inactive are the calls of the source. The calls are words filed in the database; no cut-off is given here.
# T1: 2-dehydropantoate 2-reductase (Escherichia coli K-12, UniProt P0A9J4)
# T1 sequence (P0A9J4 whole entry): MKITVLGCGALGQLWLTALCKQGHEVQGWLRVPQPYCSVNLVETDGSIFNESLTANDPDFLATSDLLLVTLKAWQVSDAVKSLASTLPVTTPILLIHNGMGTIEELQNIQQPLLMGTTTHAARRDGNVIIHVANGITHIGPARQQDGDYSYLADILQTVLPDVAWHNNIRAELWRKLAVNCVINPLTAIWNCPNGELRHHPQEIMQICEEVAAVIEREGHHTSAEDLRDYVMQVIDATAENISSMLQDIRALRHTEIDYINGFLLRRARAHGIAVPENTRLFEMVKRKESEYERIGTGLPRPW
# T2: 2-dehydropantoate 2-reductase (Escherichia coli K-12) (UniProt P0A9J4)
# T2 sequence (whole entry): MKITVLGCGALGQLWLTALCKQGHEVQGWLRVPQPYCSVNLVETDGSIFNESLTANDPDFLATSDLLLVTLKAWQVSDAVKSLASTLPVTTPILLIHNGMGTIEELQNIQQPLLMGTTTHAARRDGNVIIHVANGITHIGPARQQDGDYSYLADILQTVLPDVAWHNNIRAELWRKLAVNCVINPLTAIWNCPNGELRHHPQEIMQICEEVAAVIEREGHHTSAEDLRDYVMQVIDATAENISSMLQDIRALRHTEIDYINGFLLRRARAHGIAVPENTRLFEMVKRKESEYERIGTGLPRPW
# Key:
# [1] = target: T1, 2-dehydropantoate 2-reductase; assay: Binding affinity to Escherichia coli KPR; assay type: single protein
# Method in brief: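 Isothermal titration calorimetry with His6-tagged E. coli KPR in 0.1 M HEPES/HCl, pH 7.7, at 27 °C. Data were corrected for heat of dilution and fitted to a single-site binding model. For weak ligands (Kd > 100 µM), stoichiometry was fixed at n = 1, determined from active-site titrations with NADPH or NADP+. Errors are from curve fitting for single runs, or SD across multiple experiments.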
# [2] = target: T1, 2-dehydropantoate 2-reductase; assay: Inhibition of Escherichia coli KPR; assay type: single protein
# Method in brief: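 His6-tagged E. coli KPR assayed at pH 7.5-7.7. It catalyses ketopantoate reduction with NADPH as cofactor. In the screen, ligand was tested at 1 mM with 20 µM NADPH, 1 mM ketopantoate and 2 nM enzyme. Ki was measured with five inhibitor concentrations against six NADPH concentrations, with NADPH as the varied substrate, and data were fitted to competitive or noncompetitive inhibition equations.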
# [3] = target: T2, 2-dehydropantoate 2-reductase (Escherichia coli K-12); assay: Inhibition of Escherichia coli KPR at 1 mM
# Method in brief: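 Single-point screen of His6-tagged E. coli KPR activity at pH 7.5-7.7. Ligand was tested at 1 mM with 20 µM NADPH, 1 mM ketopantoate and 2 nM enzyme. The result is reported as percent inhibition.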
# [4] = target: T2, 2-dehydropantoate 2-reductase (Escherichia coli K-12); assay: Inhibition of Escherichia coli KPR at 5 mM
# [5] = target: T2, 2-dehydropantoate 2-reductase (Escherichia coli K-12); 11 mM
# [6] = target: T2, 2-dehydropantoate 2-reductase (Escherichia coli K-12); assay: Inhibition of Escherichia coli KPR at 20 mM
# [7] = target: 2-dehydropantoate 2-reductase (Escherichia coli) (UniProt P0A9J4); assay: Inhibition of Escherichia coli KPR
Molecule,Kd [1] [µM],Ki [2] [µM],other results
Nc1ncnc2c1ncn2[C@@H]1O[C@H](COP(=O)(O)O)[C@@H](O)[C@H]1OP(=O)(O)O,100,240,Activity [3]: Active
Nc1ncnc2c1ncn2[C@@H]1O[C@H](COP(=O)(O)OP(=O)(O)OCC2OC(O)[C@H](O)[C@@H]2O)[C@@H](O)[C@H]1OP(=O)(O)O (stereo partly drawn),61,200,Activity [3]: Active
NC(=O)C1=CN(C2OC(COP(=O)(O)OP(=O)(O)OC[C@H]3O[C@@H](n4cnc5c(N)ncnc54)[C@H](O)[C@@H]3O)[C@H](O)[C@@H]2O)C=CC1 (stereo partly drawn),66,,
Nc1nc2c(ncn2[C@@H]2O[C@H](COP(=O)(O)OP(=O)(O)O)[C@@H](O)[C@H]2O)c(=O)[nH]1,373,,
NC(=O)c1ccc[n+]([C@@H]2O[C@H](COP(=O)([O-])O)[C@@H](O)[C@H]2O)c1,,,inhibition [4]: 0%
NC(=O)c1cccnc1,,,inhibition [5]: 0%
Nc1ncnc2c1ncn2[C@@H]1O[C@H](COP(=O)(O)OP(=O)(O)OCC2OC(O)[C@H](O)[C@@H]2O)[C@@H](O)[C@H]1O (stereo partly drawn),,,inhibition [4]: 0%
Nc1ncnc2c1ncn2[C@@H]1O[C@H](COP(=O)(O)OP(=O)(O)OC[C@H]2OC(O)[C@H](O)[C@@H]2O)[C@@H](O)[C@H]1O (stereo partly drawn) [ADENOSINE DIPHOSPHATE RIBOSE],6300,,
Nc1ncnc2c1ncn2[C@@H]1O[C@H](COP(=O)(O)OP(=O)(O)O)[C@@H](O)[C@H]1O [ADENOSINE DIPHOSPHATE],360,1050,Activity [3]: Active
Nc1ncnc2c1ncn2[C@@H]1O[C@H](COP(=O)(O)O)[C@@H](O)[C@H]1O [ADENOSINE PHOSPHATE],> 5000,6300,Activity [3]: Active
Nc1ncnc2c1ncn2[C@@H]1O[C@H](COP(=O)(O)OP(=O)(O)OP(=O)(O)O)[C@@H](O)[C@H]1O [ADENOSINE TRIPHOSPHATE],130,610,Activity [3]: Active
Nc1nc2c(ncn2[C@@H]2O[C@H](COP(=O)(O)OP(=O)(O)OP(=O)(O)O)[C@@H](O)[C@H]2O)c(=O)[nH]1 [GUANOSINE TRIPHOSPHATE],153,,
NC(=O)c1ccc[n+]([C@@H]2O[C@H](COP(=O)([O-])OP(=O)(O)OC[C@H]3O[C@@H](n4cnc5c(N)ncnc54)[C@H](O)[C@@H]3O)[C@@H](O)[C@H]2O)c1 [NADIDE],6900,,inhibition [6]: 10%
NC(=O)c1ccc[n+]([C@@H]2O[C@H](COP(=O)([O-])OP(=O)(O)OC[C@H]3O[C@@H](n4cnc5c(N)ncnc54)[C@H](OP(=O)(O)O)[C@@H]3O)[C@@H](O)[C@H]2O)c1 [NICOTINAMIDE ADENINE DINUCLEOTIDE PHOSPHATE],5.8,,
O=P(O)(O)O [PHOSPHORIC ACID],,27000,
NC(=O)c1ccc[n+]([C@@H]2O[C@H](COP(=O)([O-])OP(=O)(O)OC[C@H]3O[C@@H](n4cnc5c(N)ncnc54)[C@H](OP(=O)(O)O)[C@@H]3O)[C@@H](O)[C@H]2O)c1 [SODIUM beta-NICOTINAMIDE ADENINE DINUCLEOTIDE PHOSPHATE],0.26,,
"2-dehydropantoate 2-reductase (Escherichia coli K-12), P0A9J4 (protein) MKITVLGCGALGQLWLTALCKQGHEVQGWLRVPQPYCSVNLVETDGSIFNESLTANDPDFLATSDLLLVTLKAWQVSDAVKSLASTLPVTTPILLIHNGMGTIEELQNIQQPLLMGTTTHAARRDGNVIIHVANGITHIGPARQQDGDYSYLADILQTVLPDVAWHNNIRAELWRKLAVNCVINPLTAIWNCPNGELRHHPQEIMQICEEVAAVIEREGHHTSAEDLRDYVMQVIDATAENISSMLQDIRALRHTEIDYINGFLLRRARAHGIAVPENTRLFEMVKRKESEYERIGTGLPRPW",,,Km [7]: 750 µM
